Shown are actives, neighbours in structure and some others; about 0.86% of the full set was active somewhere.
APJ ag = agonists of human apelin receptor APJ, primary screen, CHO-K1 cells, PathHunter beta-arrestin, luminescence. P35414. 0% DMSO wells, 100% apelin. activation, % at 20 µM. actives 0.11% (n = 330,000). AID 2520, 2010;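 active = activation more than six SD over the plate average, tested at 20 µM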;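 also: 0% = DMSO alone and 100% = apelin-13 at 10 nM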
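Test system: CHO-K1 APJ beta-arrestin complementation cell line. Amount: cell density 1000 per well. Controls: DMSO negative, 10 nM Apelin-13 positive. Signal: luminescent beta-gal fragment complementation, chemiluminescent substrate. Read-out basis: agonist-driven arrestin binding to APJ. Timing: compound stimulation 90 min at 25 °C, detection 60 min.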
hiPSC survival = enhancers of single-cell hiPSC survival, primary screen, ATPlite luminescence. AID 602274, 2012. survival enhancement, % at 20 µM. 100% = ROCK inhibitor wells, 0% = DMSO. actives 0.044% (n = 360,000); in the data active = survival enhancement above about 18%;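 also: cells exposed to compounds for 16 hours before the ATP read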
CCR6 antag = CCR6 receptor antagonists, primary screen, cell-based, CHO-K1, luminescence, beta-arrestin, uHTS. CHO-K1 CCR6 PathHunter beta-arrestin, CCL20-stimulated. inhibition, % at 20 µM. C-C chemokine receptor type 6 (Homo sapiens), P51684. actives 0.49% (n = 340,000);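 active = compounds whose inhibition of the agonist-driven luminescence signal at 20 µM reaches about 50%, limit read from the data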;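 also: cells stimulated with CCL20 at 14 nM final; plate controls were DMSO with CCL20 for no effect and DMSO without agonist for full effect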
Target sequence (P51684 whole entry, looked up): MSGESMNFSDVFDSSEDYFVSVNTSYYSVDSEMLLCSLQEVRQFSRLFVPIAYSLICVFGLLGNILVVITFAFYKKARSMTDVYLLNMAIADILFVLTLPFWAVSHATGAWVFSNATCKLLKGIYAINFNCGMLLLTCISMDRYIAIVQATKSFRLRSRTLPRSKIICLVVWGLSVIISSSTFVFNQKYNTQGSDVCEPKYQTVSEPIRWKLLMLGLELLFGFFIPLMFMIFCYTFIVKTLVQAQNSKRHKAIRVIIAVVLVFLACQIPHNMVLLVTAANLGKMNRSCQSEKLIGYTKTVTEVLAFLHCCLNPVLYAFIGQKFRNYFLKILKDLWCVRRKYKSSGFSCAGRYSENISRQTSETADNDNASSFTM
DAGLB inh = DAGLB lipase inhibitors, primary screen, biochemical, fluorescence, HTS; HEK293T DAGLB membrane lysate, EnzChek fluorogenic substrate; Diacylglycerol lipase-beta (Homo sapiens), Q8NCG7; actives 0.059% (n = 340,000); inhibition, % at 5.17 µM; in the data active = inhibition above about 34%;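 also: 0% = enzyme with vehicle and 100% = wells lacking enzyme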
CXCR6 block = CXCR6 receptor inhibitors, primary screen, cell-based, beta-arrestin, luminescence, CHO-K1 PathHunter, 1536-well; C-X-C chemokine receptor type 6 (Homo sapiens), O00574; inhibition, % at 20 µM; actives 0.36% (n = 360,000); in the data active = inhibition above about 34%, passing the limit was not always enough;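 also: antagonist mode with CXCL16 agonist at 10 nM final; 0% = 10 nM CXCL16 with DMSO and 100% = unstimulated wells without agonist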
APJ antagonist = antagonists of human apelin receptor APJ, primary screen, CHO-K1 cells, beta-arrestin complementation, luminescence; P35414; inhibition, % at 20 µM; actives 0.32% (n = 330,000);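 active = inhibition above about 40% at 20 µM, limit read from the data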;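 also: cells challenged with 10 nM apelin-13 agonist together with compound; plate controls were apelin-13 plus DMSO wells for no effect and DMSO wells lacking apelin-13 for full effect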
* hit, by the source's call.

Screening CCCN(CCC)CCNS(=O)(=O)c1ccc2c(c1)oc(=O)n2C returned APJ ag -0.9, hiPSC survival -1.4, CCR6 antag 118.8*, DAGLB inh -1.1, CXCR6 block -3.7 and APJ antagonist 2.9.
`C=C1/C=C(\C)[C@](C)(O)C[C@H](O)CC(=O)[C@H](O)[C@@H](O)[C@H](C)C[C@H](C)OC(=O)/C(C)=C/CC/C=C/[C@@H]2O[C@H]2C[C@H](C)C1` gave APJ ag 6.4 and APJ antagonist 8.4.
`COc1cc(/C=C2\SC(=S)N(Nc3ccccc3)C2=O)cc(OC)c1OC` gave APJ ag 0.8, hiPSC survival 1.2, CCR6 antag 50.6*, DAGLB inh -4.0, CXCR6 block -0.1 and APJ antagonist -9.1.
For COc1ccc(NC(=O)Cc2ccc(Cl)c(Cl)c2)cn1 the results were APJ ag -1.5, hiPSC survival -1.2, CCR6 antag -9.6, DAGLB inh 2.7, CXCR6 block -4.2 and APJ antagonist -0.8.
`C[C@@H]1CN([C@@H](C)CO)C(=O)c2cc(Br)cnc2O[C@H]1CN(C)C(=O)C1CC1` gave hiPSC survival 20.1*, DAGLB inh 0.0 and CXCR6 block 6.1.
Screening COc1cc(/C=C2\SC(=S)N(NS(=O)(=O)c3ccc(C)cc3)C2=O)cc(OC)c1OC returned APJ ag -3.5, hiPSC survival 0.1, CCR6 antag 21.0, DAGLB inh 10.9, CXCR6 block -0.6 and APJ antagonist 3.9.
For Cc1ccc(C(=O)NC(Cc2cccc(C(F)(F)F)c2)C(=O)O)cc1 (stereo not drawn) the results were hiPSC survival 3.1, CCR6 antag 3.3, DAGLB inh -2.2 and CXCR6 block 4.5.
Screening Oc1ccc(CN2CCCCC2)c2cccnc12 returned APJ ag -0.2, hiPSC survival 5.2, CCR6 antag 15.8, DAGLB inh 0.1, CXCR6 block 1.4 and APJ antagonist -6.8.
For Cc1ccsc1C(=O)OC(C)C(=O)NC1CCCCC1C (stereo not drawn) the results were APJ ag -4.6, hiPSC survival -0.4, CCR6 antag 12.2, DAGLB inh -2.1, CXCR6 block 1.2 and APJ antagonist -50.3.
`Oc1c(Cl)cc(Cl)c2cccnc12` gave hiPSC survival -1.8, CCR6 antag 62.9*, DAGLB inh 0.0 and CXCR6 block 49.4*.
`Cc1nn(-c2cc(N3CCCCC3)ccc2[N+](=O)[O-])c(=O)c2ccccc12` gave APJ ag -5.2, hiPSC survival -0.9, CCR6 antag 28.0, DAGLB inh 1.1, CXCR6 block 17.3 and APJ antagonist 24.3.
For CCOc1ccc2nc(NC(=O)c3ccccn3)sc2c1 the results were APJ ag -8.7, hiPSC survival -0.7, CCR6 antag 78.6*, DAGLB inh -3.5, CXCR6 block 58.3* and APJ antagonist 79.3*.
O=C(Nc1ccc(Cl)cc1)Nc1ccccc1Sc1ncc([N+](=O)[O-])s1 was read as APJ ag -1.8, hiPSC survival -0.6, CCR6 antag 50.1*, DAGLB inh 6.1, CXCR6 block 33.9 and APJ antagonist 7.7.
`Clc1ccc(-c2csc3ncnc(Cl)c23)cc1` gave APJ ag -3.1, hiPSC survival -0.4, CCR6 antag 11.9, DAGLB inh 1.9, CXCR6 block 3.9 and APJ antagonist -2.0.
Cc1ccc(NC(=S)NNC(=S)Nc2ccc(C)cc2)cc1 was read as hiPSC survival -1.5, CCR6 antag 33.6, DAGLB inh 0.5 and CXCR6 block 12.7.
Screening Cc1[nH]n(C2=NCCS2)c(=O)c1N=Nc1cccc(C(F)(F)F)c1 returned APJ ag -6.5, hiPSC survival -0.2, CCR6 antag 58.1*, DAGLB inh 3.3, CXCR6 block 53.2* and APJ antagonist 38.0.
`C/C(N=Nc1nc2ccccc2s1)=N\Nc1ccccc1O` gave APJ ag -10.5, hiPSC survival -0.8, CCR6 antag 65.3*, DAGLB inh 33.7, CXCR6 block 49.6* and APJ antagonist 36.0.
O=C(NC(=S)N1CCN(c2nc(-c3ccccc3)cs2)CC1)c1cncc(Br)c1 was read as APJ ag -4.2, hiPSC survival -0.2, CCR6 antag 57.3*, DAGLB inh 4.5, CXCR6 block 38.5 and APJ antagonist 6.9.
`O=c1nc2cccc3c2=c(/c1=C(\O)c1ccccc1)c1ccccc1c3=O` gave APJ ag 0.7, hiPSC survival 0.7, CCR6 antag 52.0*, DAGLB inh 3.9, CXCR6 block 31.0 and APJ antagonist 26.1.
`CCn1c(O)c(N=NC(=S)NCC2CCCO2)c2ccccc21` (stereo not drawn) gave APJ ag -5.7, hiPSC survival 0.7, CCR6 antag 66.1*, DAGLB inh 2.1, CXCR6 block 46.7* and APJ antagonist 26.5.
Screening C[C@H]1CN([C@@H](C)CO)C(=O)CCCn2nncc2CO[C@H]1CN(C)C(=O)Cc1ccccc1 returned hiPSC survival -0.1, DAGLB inh -5.7 and CXCR6 block -12.0.
For COc1cc(/C=C2\SC(=S)N(NC(=O)c3ccncc3)C2=O)ccc1O the results were APJ ag -6.2, hiPSC survival -0.4, CCR6 antag 53.1*, DAGLB inh 1.4, CXCR6 block 33.7 and APJ antagonist 34.4.
For CCOC(=O)COc1ccccc1C(=O)c1cnn(-c2ccccc2)c1 the results were APJ ag -2.3, hiPSC survival 0.6, CCR6 antag 23.8, DAGLB inh -4.4, CXCR6 block -0.7 and APJ antagonist 4.9.
`O=C1CC(C(=O)N2CCN(c3ccccn3)CC2)CN1Cc1ccccc1Cl` (stereo not drawn) gave APJ ag -2.9, hiPSC survival -0.5, CCR6 antag 4.7, DAGLB inh 0.3, CXCR6 block 3.4 and APJ antagonist -0.5.
O=C(CNc1ccc(Br)cc1)c1ccc(O)cc1 was read as APJ ag -3.4, hiPSC survival -2.2, CCR6 antag 38.6, DAGLB inh -1.1, CXCR6 block 2.1 and APJ antagonist 35.4.
Screening CCC1(C)Cc2ccccc2-c2nc(NN)[nH]c(=O)c21 (stereo not drawn) returned APJ ag -8.0, hiPSC survival 2.9, CCR6 antag 30.9, DAGLB inh -4.3, CXCR6 block 8.6 and APJ antagonist 22.3.
For COC(=O)N/N=C/c1cc(N=Nc2ccccc2Cl)ccc1O the results were APJ ag -5.5, hiPSC survival 0.1, CCR6 antag 58.0*, DAGLB inh 20.9, CXCR6 block 32.1 and APJ antagonist 11.1.

Screens as filed in PubChem.
